These results are taken from ChEMBL document CHEMBL1129476, “In vivo activity and hydrophobicity of cytostatic aziridinyl quinones” (J Med Chem, 1996).

Molecules are shown by their SMILES.

Data set [1] in a line: Observed rate of hydrolysis (logKobs) (pH=4.0). Type of data set: ADME. A digest of the protocol: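 Hydrolysis followed by cyclic voltammetry at 20 °C in deaerated 0.1 M acetate buffers (pH 5.0–3.5) or 0.02 M NaH2PO4 (pH 3.5, 3.0), ionic strength 0.1 M (NaNO3). Decrease of the parent cathodic peak tracked over time. Pseudo-first-order kobs from linear regression of log concentration versus time.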

The nature of data set [2]: log 1/LD50 for LD50 (mmol/kg). Type of data set: ADME.
The test system of data set [3] is L1210. In words: log 1/D125 for the dose (mmol/kg) to give 125%T/C ratio (L1210) in vivo. Type of data set: functional, Mus musculus.
Data set [4] in a line: Electrochemically observed pKa (pKred) of aziridines. Format: physicochemical. The following applies: read-out: pKred.
Data set [5] is described as follows: log KGSH for the rate k of glutathione (GSH) consumption in 1/s. Format: functional.
A short description of data set [6]: Partition coefficient (logP). Format: physicochemical. The following applies: octanol/water. A digest of the protocol: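 Micro shake-flask: buffered aqueous compound solution (pH 6.50) shaken with an equal volume of water-saturated 1-octanol at room temperature, 3 × 120 s. Centrifuged 14000g, 15 min. Aqueous phase analysed by RP-HPLC against the unshaken solution (methanol 30, 50 or 70 wt%, 1.0 mL/min, UV 254 nm). Run in duplicate, or quadruplicate if needed.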

Data set [7] deals with L1210. The data set can be described thus: log 1/ID75 for the in vitro clonogenic L1210 assay with ID75 in umol/L. Type of data set: functional, Mus musculus.
A further data set deals with Fungi. In words: log 1/MIC for fungi in mmol/L. Format: functional.
A short description of data set [8]: log 1/anion production. Type of data set: functional.
Data set [9] is described as follows: E1/2 for the half-wave potential at pH=7.0 in V57. Format: ADME.
Another data set has as its system B16. In words: log 1/D125 or the dose (mmol/kg) to give 125%T/C ratio (B16) in vivo. Format: functional, Mus musculus.
The nature of data set [10]: HPLC capacity factor (logK). Type of data set: ADME.
A further data set concerns Nucleic Acid. The data set can be described thus: DNA cross link ratio at pH=5.0 and 50 umol/L compound. Format: functional.

One may read the logP as the decadic logarithm of the partition coefficient of the neutral form, usually between octanol and water.

`CC1=C(N2C(C)C2C)C(=O)C(Br)=C(N2C(C)C2C)C1=O` (stereo not drawn): the Log Kobs in [1] was -1.15. For the same compound, the “Log 1/LD50 (mM kg-1)” value in data set [2] is on record as 0.63. The “Log 1/D125 (L1210) (mM kg-1)” value in the data set with L1210 [3] was 0.69.

As to `O=C1C=C(N2CC2)C(=O)C(N2CC2)=C1N1CC1` [TRIAZIQUONE], the pKa in data set [4] came out at 8. Further, the Log k GSH (s-1) in data set [5] is -3.14. For the same compound, in data set [6], the logP was 0.13. Further, in the data set with L1210 [7], the “Log 1/ID75 (uM L-1)” value is on record as 2.72. Moreover, the Log Kobs in [1] is -2.85. Further, the “Log 1/MIC (mM L-1)” value with Fungi is listed as 1.06. Moreover, the Log 1/conc (mM min-1 L-1) in data set [8] is 1.32. Besides, the “Log 1/LD50 (mM kg-1)” value in [2] was determined as 2.66. The E 1/2 in data set [9] is -0.171. Besides, the “Log 1/D125 (L1210) (mM kg-1)” value in the data set with L1210 [3] is given as 3.52. Moreover, in the data set with B16, the “Log 1/D125 (mM kg-1)” value is reported as 3.8.

For the compound `CC1=C(N2CC2)C(=O)C(Br)=C(N2CC2)C1=O`, the pKa in [4] came out at 8.7. Besides, the “Log K” value in data set [10] is 0.279. In addition, the “Log 1/ID75 (uM L-1)” value in the data set with L1210 [7] is recorded as 2.76. Further, the Log Kobs in data set [1] is -4.45. In the data set with Fungi, the “Log 1/MIC (mM L-1)” value is 1.45. Also, the Log 1/conc (mM min-1 L-1) in [8] was 2.45. In data set [2], the “Log 1/LD50 (mM kg-1)” value was 1.44. Moreover, the E 1/2 in data set [9] is -0.185. Further, the “Log 1/D125 (mM kg-1)” value in the data set with B16 was found to be 2.09.

As to `CC1=C(N2CC2)C(=O)C(CCO)=C(N2CC2)C1=O`, in data set [4], the pKa came to 8.6. In data set [6], this compound gave a logP of 0.18. Further, in the data set with L1210 [7], the “Log 1/ID75 (uM L-1)” value came to 1.51. For the same compound, the Log Kobs in data set [1] is -4. Besides, the “Log 1/MIC (mM L-1)” value in the data set on Fungi was 0.44. Further, the Log 1/conc (mM min-1 L-1) in [8] came to 0.95. In data set [2], the “Log 1/LD50 (mM kg-1)” value was determined as 1.39. The “Log 1/D125 (L1210) (mM kg-1)” value in the data set with L1210 [3] is given as 3.37. For the same compound, in the data set with B16, the “Log 1/D125 (mM kg-1)” value worked out at 3.6.

Consider `C/N=C1C(O)=C(N2CC2)/C(=N\C)C(O)=C\1N1CC1`, for which, in [4], the pKa amounted to 8.5. The compound further had a logP in data set [6] of 0.13. Further, the “Log 1/ID75 (uM L-1)” value in the data set with L1210 [7] is reported as 0.32. The E 1/2 in data set [9] was -0.415. Moreover, the “Log 1/D125 (L1210) (mM kg-1)” value with L1210 [3] is 2.49. Besides, the “Log 1/D125 (mM kg-1)” value in the data set on B16 is listed as 3.14.

For `CC1=C(C)C(=O)C(C)=C(C)C1=O` [DUROQUINONE], the “Log K” value in [10] amounted to 0.776. Moreover, the logP in data set [6] stood at 2.12.

Turning to `CCOC(=O)NC1=C(N2CC2C)C(=O)C(NC(=O)OCC)=C(N2CC2C)C1=O` (stereo not drawn), the pKa in data set [4] amounted to 8.5. For the same compound, in data set [1], the Log Kobs was -3.57. Also, the DNA cross-link ratio in the data set on Nucleic Acid was determined as 0.02. This compound yielded a Log 1/conc (mM min-1 L-1) in data set [8] of 1.26. In [2], the “Log 1/LD50 (mM kg-1)” value was found to be 0.69. In addition, in data set [9], the E 1/2 is -0.145. Besides, in the data set with L1210 [3], the “Log 1/D125 (L1210) (mM kg-1)” value is 1.59. For the same compound, the “Log 1/D125 (mM kg-1)” value in the data set with B16 was determined as 1.94.

Consider `O=C1/C(=N/CCO)C=C(O)c2ccccc21`, for which the Log K in data set [10] is -0.005. In addition, the logP in data set [6] is 1.23.

On to `CC1=C(N2CC2C)C(=O)C(CCOC(N)=O)=C(N2CC2C)C1=O` (stereo not drawn), for which the pKa in [4] was 9.7. In addition, the Log Kobs in data set [1] was -3.67. Also, the DNA cross-link ratio with Nucleic Acid was 0.13. The Log 1/conc (mM min-1 L-1) in data set [8] is 0.56. Further, the E 1/2 in data set [9] is -0.235. Further, in the data set on L1210 [3], the “Log 1/D125 (L1210) (mM kg-1)” value worked out at 1.89. The “Log 1/D125 (mM kg-1)” value with B16 was 2.31.

Compound `CC1=CC(=O)C=CC1=O` [Cresoquinone] registered a log partition coefficient (logP) in data set [6] of 0.73.

As for `CC1=C(N2CC2)C(=O)C(Cl)=C(N2CC2)C1=O`, the pKa in [4] was 8.5. The “Log K” value in data set [10] amounted to 0.2. Moreover, the “Log 1/ID75 (uM L-1)” value with L1210 [7] is 2.41. The Log Kobs in data set [1] was -4.32. This compound also showed a Log 1/conc (mM min-1 L-1) in data set [8] of 2.42. Also, the E 1/2 in data set [9] is -0.197. For the same compound, the “Log 1/D125 (L1210) (mM kg-1)” value with L1210 [3] is given as 1.99. Moreover, in the data set on B16, the “Log 1/D125 (mM kg-1)” value worked out at 2.68.

`NC1=CC(=O)c2ccccc2C1=O`: the “Log K” value in data set [10] was 0.129. In [6], this compound had a logP of 1.88.

As for `O=C1C(F)=C(N2CC2)C(=O)C(N2CC2)=C1N1CC1`, the pKa in [4] was 7.8. In addition, the Log k GSH (s-1) in data set [5] is -2.24. Moreover, the “Log 1/ID75 (uM L-1)” value in the data set with L1210 [7] was found to be 2.32. Besides, the Log Kobs in [1] is -3.75. Besides, the “Log 1/MIC (mM L-1)” value in the data set with Fungi stood at 1.79. Moreover, the DNA cross-link ratio in the data set with Nucleic Acid turned out to be 0.17. For the same compound, in [8], the Log 1/conc (mM min-1 L-1) was determined as 1.72. Moreover, in [2], the “Log 1/LD50 (mM kg-1)” value is on record as 1.62. For the same compound, the E 1/2 in data set [9] was -0.171. Moreover, in the data set with L1210 [3], the “Log 1/D125 (L1210) (mM kg-1)” value is reported as 1.95.

Regarding `CC1=C(N2CC2)C(=O)C(CCOC(N)=O)=C(N2CC2)C1=O`, in data set [4], the pKa stood at 8.9. The Log k GSH (s-1) in data set [5] was -4.92. Also, the “Log 1/ID75 (uM L-1)” value in the data set on L1210 [7] is 1.82. The Log Kobs in data set [1] is -4.05. In the data set on Nucleic Acid, the DNA cross-link ratio was 0.27. This compound returned a Log 1/conc (mM min-1 L-1) in data set [8] of 1.02. The “Log 1/LD50 (mM kg-1)” value in data set [2] turned out to be 1.99. For the same compound, the E 1/2 in data set [9] was -0.213. For the same compound, the “Log 1/D125 (L1210) (mM kg-1)” value with L1210 [3] was found to be 2.86. The “Log 1/D125 (mM kg-1)” value in the data set on B16 amounted to 3.49.
